Measured values reported in ChEMBL document CHEMBL1157912, “Impact of nature and length of linker incorporated in agonists on toll-like receptor 9-mediated immune responses” (J Med Chem, 2010).
Activity calls are given as the source filed them. The calls are words filed in the database; no cut-off is given here.

What was measured:
[1] = biological target: T1, Toll-like receptor 9 (Homo sapiens) (UniProt Q9NR96); assay: Induction of TLR9-mediated immune stimulation in human PBMC assessed as IL1Ralpha production at 2 ug/ml after 24 hrs by luminex multiplex assay (RVb = 0.12 +/- 0.03 ng/ml)
T1 sequence (whole entry): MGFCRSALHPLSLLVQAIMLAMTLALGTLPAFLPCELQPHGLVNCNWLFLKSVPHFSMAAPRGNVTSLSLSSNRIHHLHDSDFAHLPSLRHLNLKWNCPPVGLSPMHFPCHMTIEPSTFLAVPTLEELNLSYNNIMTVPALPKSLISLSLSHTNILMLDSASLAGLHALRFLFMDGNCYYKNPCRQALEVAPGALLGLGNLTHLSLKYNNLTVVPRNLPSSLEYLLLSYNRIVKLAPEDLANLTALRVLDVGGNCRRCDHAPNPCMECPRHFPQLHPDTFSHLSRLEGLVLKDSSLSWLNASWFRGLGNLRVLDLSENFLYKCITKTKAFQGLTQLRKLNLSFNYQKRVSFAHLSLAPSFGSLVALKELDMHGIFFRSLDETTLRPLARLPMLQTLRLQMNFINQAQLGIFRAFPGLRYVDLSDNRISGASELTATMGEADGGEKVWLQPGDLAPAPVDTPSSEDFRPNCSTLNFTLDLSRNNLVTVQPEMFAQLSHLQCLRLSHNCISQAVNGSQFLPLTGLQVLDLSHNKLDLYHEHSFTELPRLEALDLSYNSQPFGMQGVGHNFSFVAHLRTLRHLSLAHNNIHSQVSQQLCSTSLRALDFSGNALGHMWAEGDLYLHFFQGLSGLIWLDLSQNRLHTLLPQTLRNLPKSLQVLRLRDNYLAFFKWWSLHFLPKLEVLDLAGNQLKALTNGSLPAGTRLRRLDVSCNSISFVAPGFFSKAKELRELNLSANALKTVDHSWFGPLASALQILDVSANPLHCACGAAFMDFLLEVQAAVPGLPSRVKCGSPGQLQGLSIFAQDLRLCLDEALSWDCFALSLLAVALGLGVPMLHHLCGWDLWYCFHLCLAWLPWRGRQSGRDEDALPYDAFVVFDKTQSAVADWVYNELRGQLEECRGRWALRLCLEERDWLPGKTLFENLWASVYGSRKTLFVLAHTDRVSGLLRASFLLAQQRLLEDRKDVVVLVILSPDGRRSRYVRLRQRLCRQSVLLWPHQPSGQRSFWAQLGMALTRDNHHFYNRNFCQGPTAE

[2] = biological target: T1, Toll-like receptor 9 (Homo sapiens); assay: Induction of TLR9-mediated immune stimulation in human PBMC assessed as IL1Ralpha production at 10 ug/ml after 24 hrs by luminex multiplex assay (RVb = 0.12 +/- 0.03 ng/ml)
[3] = biological target: T1, Toll-like receptor 9 (Homo sapiens); assay: Induction of TLR9-mediated immune stimulation in human PBMC assessed as IL2R production at 2 ug/ml after 24 hrs by luminex multiplex assay (RVb = 0.02 +/- 0.01 ng/ml)
[4] = biological target: T1, Toll-like receptor 9 (Homo sapiens); assay: Induction of TLR9-mediated immune stimulation in human PBMC assessed as IL12 production at 10 ug/ml after 24 hrs by luminex multiplex assay (RVb = 0.00 ng/ml)
[5] = biological target: T1, Toll-like receptor 9 (Homo sapiens); assay: Induction of TLR9-mediated immune stimulation in human PBMC assessed as MIP1alpha production at 2 ug/ml after 24 hrs by luminex multiplex assay (RVb = 0.01 ng/ml)
[6] = biological target: T1, Toll-like receptor 9 (Homo sapiens); assay: Induction of TLR9-mediated immune stimulation in human PBMC assessed as IP10 production at 2 ug/ml after 24 hrs by luminex multiplex assay (RVb = 0.00 ng/ml)
[7] = biological target: T1, Toll-like receptor 9 (Homo sapiens); assay: Induction of TLR9-mediated immune stimulation in human PBMC assessed as IP10 production at 10 ug/ml after 24 hrs by luminex multiplex assay (RVb = 0.00 ng/ml)
[8] = biological target: T1, Toll-like receptor 9 (Homo sapiens); assay: Induction of TLR9-mediated immune stimulation in human PBMC assessed as RANTES production at 10 ug/ml after 24 hrs by luminex multiplex assay (RVb = 0.05 +/- 0.04 ng/ml)
[9] = biological target: T1, Toll-like receptor 9 (Homo sapiens); assay: Induction of TLR9-mediated immune stimulation in human PBMC assessed as MCP1 production at 10 ug/ml after 24 hrs by luminex multiplex assay (RVb = 0.08 +/- 0.02 ng/ml)
[10] = biological target: T1, Toll-like receptor 9 (Homo sapiens); assay: Induction of TLR9-mediated human B cell proliferation assessed as [3H]thymidine uptake after 56 hrs by scintillation counting
Outline: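 B cells were purified from human PBMCs (healthy volunteers), about 1 × 10⁵ cells, and stimulated with various agonist concentrations for 56 h. Cells were then pulsed with 0.75 μCi [³H]-thymidine and harvested 16 h later. Incorporation was counted by scintillation and reported as cpm.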

Mus musculus = assay: Immunostimulatory activity in C57BL/6 mouse assessed as increase in serum IL12 level at 1 mg/kg, sc after 2 hrs by ELISA; type: functional, organism-based; parameters: dose 1 mg/kg
Outline: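 Female C57BL/6 mice (n=3) received a single subcutaneous agonist dose of 1 mg/kg. Blood was taken by retro-orbital bleeding 2 h later, and serum IL-12 was measured by sandwich ELISA. Values are the mean of three mice ± SD.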

Compound	Activity [1]	Activity [2]	Activity [3]	Activity [4]	Activity [5]	Activity [6]	Activity [7]	Activity [8]	Activity [9]	Activity [10]	Activity (Mus musculus)
Cc1cn([C@H]2C[C@H](O[C@H]3C[C@@H](O)C[C@@H](OP(=O)(S)O[C@H]4C[C@H](n5cc(C)c(=O)[nH]c5=O)O[C@@H]4COP(=O)(S)O[C@H]4[C@@H](O)[C@H](n5ccc(N)nc5=O)O[C@@H]4COP(=O)(S)O[C@H]4C[C@H](n5cc(C)c(=O)[nH]c5=O)O[C@@H]4COP(=O)(S)O[C@H]4C[C@H](n5cc(C)c(=O)[nH]c5=O)O[C@@H]4COP(=O)(S)O[C@H]4C[C@H](n5ccc6c(=O)[nH]c(N)nc65)O[C@@H]4COP(=O)(S)O[C@H]4[C@@H](O)[C@H](n5ccc(N)nc5=O)O[C@@H]4COP(=O)(S)O[C@H]4C[C@H](n5cc(C)c(=O)[nH]c5=O)O[C@@H]4COP(=O)(S)O[C@H]4[C@@H](O)[C@H](n5cnc6c(=O)[nH]c(N)nc65)O[C@@H]4COP(=O)(S)O[C@H]4C[C@H](n5cc(C)c(=O)[nH]c5=O)O[C@@H]4COP(=O)(S)O[C@H]4[C@@H](O)[C@H](n5ccc(N)nc5=O)O[C@@H]4COP(=O)(S)O[C@H]4C[C@H](n5cc(C)c(=O)[nH]c5=O)O[C@@H]4CO)C3)[C@@H](COP(=O)(S)O[C@H]3[C@@H](O)[C@H](n4ccc(N)nc4=O)O[C@@H]3COP(=O)(S)O[C@H]3C[C@H](n4cc(C)c(=O)[nH]c4=O)O[C@@H]3COP(=O)(S)O[C@H]3C[C@H](n4cc(C)c(=O)[nH]c4=O)O[C@@H]3COP(=O)(S)O[C@H]3C[C@H](n4ccc5c(=O)[nH]c(N)nc54)O[C@@H]3COP(=O)(S)O[C@H]3[C@@H](O)[C@H](n4ccc(N)nc4=O)O[C@@H]3COP(=O)(S)O[C@H]3C[C@H](n4cc(C)c(=O)[nH]c4=O)O[C@@H]3COP(=O)(S)O[C@H]3[C@@H](O)[C@H](n4cnc5c(=O)[nH]c(N)nc54)O[C@@H]3COP(=O)(S)O[C@H]3C[C@H](n4cc(C)c(=O)[nH]c4=O)O[C@@H]3COP(=O)(S)O[C@H]3[C@@H](O)[C@H](n4ccc(N)nc4=O)O[C@@H]3COP(=O)(S)O[C@H]3C[C@H](n4cc(C)c(=O)[nH]c4=O)O[C@@H]3CO)O2)c(=O)[nH]c1=O (some centres not stated)	13.6 ng/mL	97.2 ng/mL	0.07 ng/mL	0.2 ng/mL	0.05 ng/mL	0.03 ng/mL	0.03 ng/mL	2.13 ng/mL	8.45 ng/mL	Dose-dependent effect	Active
Cc1cn([C@H]2C[C@H](O[C@@H]3C[C@@H](O)C[C@@H](OP(=O)(S)O[C@H]4C[C@H](n5cc(C)c(=O)[nH]c5=O)O[C@@H]4COP(=O)(S)O[C@H]4[C@@H](O)[C@H](n5ccc(N)nc5=O)O[C@@H]4COP(=O)(S)O[C@H]4C[C@H](n5cc(C)c(=O)[nH]c5=O)O[C@@H]4COP(=O)(S)O[C@H]4C[C@H](n5cc(C)c(=O)[nH]c5=O)O[C@@H]4COP(=O)(S)O[C@H]4C[C@H](n5ccc6c(=O)[nH]c(N)nc65)O[C@@H]4COP(=O)(S)O[C@H]4[C@@H](O)[C@H](n5ccc(N)nc5=O)O[C@@H]4COP(=O)(S)O[C@H]4C[C@H](n5cc(C)c(=O)[nH]c5=O)O[C@@H]4COP(=O)(S)O[C@H]4[C@@H](O)[C@H](n5cnc6c(=O)[nH]c(N)nc65)O[C@@H]4COP(=O)(S)O[C@H]4C[C@H](n5cc(C)c(=O)[nH]c5=O)O[C@@H]4COP(=O)(S)O[C@H]4[C@@H](O)[C@H](n5ccc(N)nc5=O)O[C@@H]4COP(=O)(S)O[C@H]4C[C@H](n5cc(C)c(=O)[nH]c5=O)O[C@@H]4CO)C3)[C@@H](COP(=O)(S)O[C@H]3[C@@H](O)[C@H](n4ccc(N)nc4=O)O[C@@H]3COP(=O)(S)O[C@H]3C[C@H](n4cc(C)c(=O)[nH]c4=O)O[C@@H]3COP(=O)(S)O[C@H]3C[C@H](n4cc(C)c(=O)[nH]c4=O)O[C@@H]3COP(=O)(S)O[C@H]3C[C@H](n4ccc5c(=O)[nH]c(N)nc54)O[C@@H]3COP(=O)(S)O[C@H]3[C@@H](O)[C@H](n4ccc(N)nc4=O)O[C@@H]3COP(=O)(S)O[C@H]3C[C@H](n4cc(C)c(=O)[nH]c4=O)O[C@@H]3COP(=O)(S)O[C@H]3[C@@H](O)[C@H](n4cnc5c(=O)[nH]c(N)nc54)O[C@@H]3COP(=O)(S)O[C@H]3C[C@H](n4cc(C)c(=O)[nH]c4=O)O[C@@H]3COP(=O)(S)O[C@H]3[C@@H](O)[C@H](n4ccc(N)nc4=O)O[C@@H]3COP(=O)(S)O[C@H]3C[C@H](n4cc(C)c(=O)[nH]c4=O)O[C@@H]3CO)O2)c(=O)[nH]c1=O (some centres not stated)	14.2 ng/mL	109 ng/mL	0.02 ng/mL	0.21 ng/mL	0.05 ng/mL	0.01 ng/mL	0.03 ng/mL	2.26 ng/mL	9.5 ng/mL	Dose-dependent effect	Active
